This is an account of results in ChEMBL document CHEMBL3785029, “Synthesis and Characterization of Fatty Acid Conjugates of Niacin and Salicylic Acid” (J Med Chem, 2016).

For data set [1], the system named is Plasma. Nature of the data set: Drug metabolism in Sprague-Dawley rat plasma assessed as linker EPA metabolite (5Z,8Z,11Z,14Z,17Z)-N-(2-aminoethyl)icosa-5,8,11,14,17-pentaenamide formation at 300 mg/kg, qd administered through oral gavage for 7 days measured 2 hrs post last dose by LC/MS/MS analysis. The following applies: in vivo. The data set is classed as ADME, organism-based.

The target of data set [2] is T1, Fatty-acid amide hydrolase 1 (Rattus norvegicus, UniProt P97612).
T1 sequence (P97612 whole entry): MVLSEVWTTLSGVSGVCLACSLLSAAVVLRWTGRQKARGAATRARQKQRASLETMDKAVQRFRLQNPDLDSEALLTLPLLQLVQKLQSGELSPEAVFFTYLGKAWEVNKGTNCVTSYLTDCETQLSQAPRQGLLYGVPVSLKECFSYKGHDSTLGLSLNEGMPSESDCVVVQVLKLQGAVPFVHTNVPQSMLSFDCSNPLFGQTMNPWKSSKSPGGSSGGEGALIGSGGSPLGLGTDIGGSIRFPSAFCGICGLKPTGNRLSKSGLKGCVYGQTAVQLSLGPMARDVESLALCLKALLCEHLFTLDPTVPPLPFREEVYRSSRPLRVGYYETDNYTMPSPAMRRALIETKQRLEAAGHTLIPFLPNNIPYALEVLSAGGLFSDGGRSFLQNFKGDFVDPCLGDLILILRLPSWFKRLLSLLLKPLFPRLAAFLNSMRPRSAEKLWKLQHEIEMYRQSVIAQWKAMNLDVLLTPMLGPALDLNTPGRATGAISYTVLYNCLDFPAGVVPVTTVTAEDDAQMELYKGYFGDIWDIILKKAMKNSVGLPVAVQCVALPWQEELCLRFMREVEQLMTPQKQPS
The data set is described as follows: Drug metabolism in rat liver lysate assessed as FAAH-mediated compound hydrolysis at 5 uM by LC-MS-MS analysis. The data set is classed as ADME, tissue-based. In a few lines: (§1)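 Rat liver lysate, 3 mg/mL final, in 50 mM HEPES / 1 mM EDTA buffer, pre-equilibrated 20 min at 37 °C; reaction started by adding compound in DMSO; incubated at 37 °C and loss of starting material monitored by LC/MS/MS; FAAH inhibitor PF-3845 added where indicated.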

Data set [3] concerns the target T2, Fatty-acid amide hydrolase 1 (Homo sapiens, UniProt O00519).
T2 sequence (O00519 whole entry): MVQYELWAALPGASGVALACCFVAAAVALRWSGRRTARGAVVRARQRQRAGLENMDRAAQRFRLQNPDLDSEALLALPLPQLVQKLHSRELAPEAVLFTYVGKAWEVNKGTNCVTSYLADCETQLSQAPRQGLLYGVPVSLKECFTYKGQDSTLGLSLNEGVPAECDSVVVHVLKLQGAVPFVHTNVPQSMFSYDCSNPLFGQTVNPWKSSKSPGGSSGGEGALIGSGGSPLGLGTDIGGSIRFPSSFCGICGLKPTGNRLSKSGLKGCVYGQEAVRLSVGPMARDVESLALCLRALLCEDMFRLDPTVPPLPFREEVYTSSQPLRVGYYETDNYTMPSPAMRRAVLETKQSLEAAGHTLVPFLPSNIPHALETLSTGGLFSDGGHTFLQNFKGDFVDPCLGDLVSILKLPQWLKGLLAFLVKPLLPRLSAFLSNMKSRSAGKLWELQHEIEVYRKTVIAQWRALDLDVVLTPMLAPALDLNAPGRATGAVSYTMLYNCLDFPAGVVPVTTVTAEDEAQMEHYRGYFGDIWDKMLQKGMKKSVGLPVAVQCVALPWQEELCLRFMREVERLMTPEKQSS
The data set is described as follows: Drug metabolism assessed as human recombinant N-terminal FLAG/C-terminal His-tagged FAAH1 (32 to 579 residues)-mediated compound hydrolysis by measuring release of EPA at 25 uM after 2 hrs by LC/MS-MS analysis in presence of PF-3845. The data set is classed as ADME.

The test system of data set [4] is Plasma. The data set is described as follows: Metabolic stability in human plasma at 5 uM up to 2 hrs by LC-MS-MS analysis. The data set is classed as ADME, cell-free. The procedure, abridged:
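Plasma from each species diluted to 50% with 0.05 M PBS pH 7.4 and prewarmed to 37 °C; compound added at 5 µM final (from DMSO stock diluted in MeOH); triplicate incubations at 37 °C, sampled at 0, 30, 60, 120 min, quenched with acetonitrile containing internal standard, centrifuged, analysed by LC/MS/MS.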

A short description of data set [5]: Cmax in Sprague-Dawley rat at 100 mg/kg, po administered as single dose measured up to 6 hrs post dose by LC/MS/MS analysis. The data set is classed as ADME, organism-based. As to conditions: in vivo; call rule not given here. On the set-up: dose 100 mg/kg, route oral. In a few lines: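 Single oral dose to Sprague Dawley rats; plasma collected at 0.25, 0.5, 1, 2, 4 and 6 hr; analytes in plasma quantified by LC/MS/MS.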

Data set [6] relates to Rattus norvegicus. The data set is described as follows: Cmax in jugular vein cannulated Sprague-Dawley rat assessed nicotinuric acid at 30 mg/kg, po measured up to 140 mins. The data set is classed as ADME, organism-based. On the set-up: dose 30 mg/kg, route oral. As to conditions: in vivo. The procedure, abridged:
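Sprague Dawley rats surgically fitted with indwelling jugular vein and portal vein cannulas; oral dosing, then serial blood draws from both portal and jugular veins at 10, 20, 40 min and 1, 2, 4, 6 hr post dose; plasma analysed for parent and metabolites by LC/MS/MS.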

Data set [7] has as its target T1, Fatty-acid amide hydrolase 1. The data set is described as follows: Drug metabolism in rat liver lysate assessed as FAAH-mediated compound hydrolysis at 5 uM by LC-MS-MS analysis in the presence of PF3845. The data set is classed as ADME, tissue-based. The procedure, abridged:
as §1

Data set [8] relates to Liver. Nature of the data set: Drug metabolism in Sprague-Dawley rat liver assessed as salicyluric acid formation at 300 mg/kg, po administered for 14 days followed by 7 day washout cycle measured on day 21. The data set is classed as ADME, organism-based. The following applies: in vivo.
Data set [9] has as its system Rattus norvegicus. The data set is described as follows: AUClast in Sprague-Dawley rat assessed as salicylic acid at 300 mg/kg, po measured up to 24 hrs post dose. The data set is classed as ADME, organism-based. As to conditions: in vivo. Also noted: time < 24 hr, dose 300 mg/kg, route oral. The procedure, abridged: (§2)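 Single oral dose of 300 mg/kg to Sprague Dawley rats. Plasma collected at 0, 0.5, 1, 2, 4, 8 and 24 hr. Analytes were the parent, the salicylate-linker and linker-DHA metabolites, salicylic acid and salicyluric acid; Cmax and AUClast derived.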

Data set [10] concerns Plasma. Nature of the data set: Drug uptake in Sprague-Dawley rat plasma at 300 mg/kg, po administered for 14 days followed by 7 day washout cycle measured on day 21. The data set is classed as ADME, organism-based. As to conditions: in vivo.
The subject of data set [11] is Rattus norvegicus. Nature of the data set: AUClast in Sprague-Dawley rat assessed as salicyluric acid at 300 mg/kg, po measured up to 24 hrs post dose. The data set is classed as ADME, organism-based. Also noted: time < 24 hr, dose 300 mg/kg, route oral. As to conditions: in vivo. The procedure, abridged: as §2
Data set [12] deals with Liver. Nature of the data set: Drug uptake in Sprague-Dawley rat liver at 300 mg/kg, po administered for 14 days followed by 7 day washout cycle measured on day 21. The data set is classed as ADME, organism-based. The following applies: in vivo.
The next data set has as its system Brain. The data set is described as follows: Drug metabolism in Sprague-Dawley rat brain assessed as salicyluric acid formation at 300 mg/kg, po administered for 14 days followed by 7 day washout cycle measured on day 21. As to conditions: in vivo. The data set is classed as ADME, organism-based.
The subject of data set [13] is Rattus norvegicus. The data set is described as follows: Cmax in Sprague-Dawley rat assessed as salicylate-linker metabolite N-(2-aminoethyl)-2-hydroxy-benzamide at 300 mg/kg, po measured up to 24 hrs post dose. The following applies: in vivo. The data set is classed as ADME, organism-based. Also noted: dose 300 mg/kg, route oral. The procedure, abridged:
as §2

A short description of data set [14]: Drug uptake in Sprague-Dawley rat epididymal fat at 300 mg/kg, po administered for 14 days followed by 7 day washout cycle measured on day 21. The data set is classed as ADME, organism-based, Epididymal fat pad. As to conditions: in vivo.

Molecules are shown by their SMILES.

Consider `CC/C=C\C/C=C\C/C=C\C/C=C\C/C=C\CCCC(=O)NCCNC(=O)c1cccnc1`, for which the Drug metabolism in the data set with Plasma [1] is 1.1 ng/mL; in [2] (TDE = time-dependent effect), “tde”; in [3], “metabolite_notdetected”; in data set [7], “metabolite_notdetected”. Moreover, the Stability entry with Plasma [4] was “Stable”. In addition, the Cmax in data set [5] amounted to 212 ng/mL; in the data set with Rattus norvegicus [6], 135 ng/mL.

Regarding `CC/C=C\C/C=C\C/C=C\C/C=C\C/C=C\C/C=C\CCC(=O)NCCNC(=O)c1ccccc1O` [EDASALONEXENT], the Drug metabolism entry was “metabolite_notdetected” with Liver [8], “metabolite_detected” in data set [2], “metabolite_notdetected” in the data set with Brain and “metabolite_notdetected” in [7]. Besides, the AUClast in the data set with Rattus norvegicus [9] came to 229 ng·h/mL; in the data set with Rattus norvegicus [11], 2937 ng·h/mL. Also, the Drug uptake entry (in the data set with Plasma [10]; in the data set with Liver [12]; in data set [14]) was “Not Active” in each case. In the data set on Rattus norvegicus [13], the Cmax was determined as 484 ng/mL.
